Measurements published in ChEMBL document CHEMBL3769382, “Structure-Based Discovery of Novel and Selective 5-Hydroxytryptamine 2B Receptor Antagonists for the Treatment of Irritable Bowel Syndrome” (J Med Chem, 2016).
Each block holds one compound with its values, some of them ahead of it.

What was measured:
[1] = biological target: T1, 5-hydroxytryptamine receptor 2B (Homo sapiens, UniProt P41595); assay: Antagonist activity at 5-HT2B receptor (unknown origin) expressed in CHO-K1 cells assessed as calcium flux at 1 uM after 60 mins by FLIPR assay; type: functional, cell-based
T1 sequence (P41595 whole entry): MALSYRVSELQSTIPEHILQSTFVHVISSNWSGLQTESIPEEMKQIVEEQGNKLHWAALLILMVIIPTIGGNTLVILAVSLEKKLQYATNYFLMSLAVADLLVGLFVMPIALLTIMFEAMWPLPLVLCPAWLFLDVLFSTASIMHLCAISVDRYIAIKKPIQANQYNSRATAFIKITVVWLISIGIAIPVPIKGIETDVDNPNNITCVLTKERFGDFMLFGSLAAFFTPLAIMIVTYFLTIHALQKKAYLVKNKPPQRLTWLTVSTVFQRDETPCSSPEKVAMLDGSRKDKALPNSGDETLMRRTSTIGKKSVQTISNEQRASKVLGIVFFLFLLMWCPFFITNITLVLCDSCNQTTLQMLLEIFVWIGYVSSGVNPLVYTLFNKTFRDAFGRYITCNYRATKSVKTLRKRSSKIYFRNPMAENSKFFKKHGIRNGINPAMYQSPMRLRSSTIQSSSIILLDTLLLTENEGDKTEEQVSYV
Method in brief: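 CHO-K1 cells stably expressing 5-HT2B receptor, antagonist mode, calcium flux read-out. Compounds screened at 10 μM and 1 μM; dose-response curves run for compounds active in the screen to give IC50.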

[2] = biological target: 5-hydroxytryptamine receptor 6 (Homo sapiens, UniProt P50406); assay: Displacement of [3H]LSD from 5-HT6 receptor (unknown origin) after 1.5 hrs by microbeta scintillation counting method
Chain of 5-hydroxytryptamine receptor 6 (P50406 whole entry): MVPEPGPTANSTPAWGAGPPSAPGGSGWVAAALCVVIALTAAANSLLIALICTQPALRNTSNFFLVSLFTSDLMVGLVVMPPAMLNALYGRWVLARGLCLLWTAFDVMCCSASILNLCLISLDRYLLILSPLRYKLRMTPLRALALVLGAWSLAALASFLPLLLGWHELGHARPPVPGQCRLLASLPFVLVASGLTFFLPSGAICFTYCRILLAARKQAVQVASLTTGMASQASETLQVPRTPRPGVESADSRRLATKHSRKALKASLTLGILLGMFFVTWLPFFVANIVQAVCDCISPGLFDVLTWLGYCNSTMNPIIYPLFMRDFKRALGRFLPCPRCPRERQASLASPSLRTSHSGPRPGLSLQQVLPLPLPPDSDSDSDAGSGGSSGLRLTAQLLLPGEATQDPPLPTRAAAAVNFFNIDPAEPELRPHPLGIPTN

Rattus norvegicus [3] = assay: Inhibition of visceral hypersensitivity in Sprague-Dawley rat model of IBS assessed as […] by measuring lifting of pelvic structure and arching of body at 30 mg/kg, po by colorectal distention test; type: functional
Method in brief: (§1)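 Rat IBS model induced by TNBS injection, then chronic unpredictable mild stress; colon histology checked by HE staining. Compound given orally at 30 mg/kg. Visceral sensitivity scored by abdominal withdrawal reflex, with pain thresholds in mmHg at scores 3 and 4. Compared with control rats; % inhibition derived from thresholds.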

[4] = biological target: T2, 5-hydroxytryptamine receptor 2C (Homo sapiens, UniProt P28335); assay: Displacement of [3H]LSD from 5-HT2C receptor (unknown origin) after 1.5 hrs by microbeta scintillation counting method
T2 sequence (P28335 whole entry): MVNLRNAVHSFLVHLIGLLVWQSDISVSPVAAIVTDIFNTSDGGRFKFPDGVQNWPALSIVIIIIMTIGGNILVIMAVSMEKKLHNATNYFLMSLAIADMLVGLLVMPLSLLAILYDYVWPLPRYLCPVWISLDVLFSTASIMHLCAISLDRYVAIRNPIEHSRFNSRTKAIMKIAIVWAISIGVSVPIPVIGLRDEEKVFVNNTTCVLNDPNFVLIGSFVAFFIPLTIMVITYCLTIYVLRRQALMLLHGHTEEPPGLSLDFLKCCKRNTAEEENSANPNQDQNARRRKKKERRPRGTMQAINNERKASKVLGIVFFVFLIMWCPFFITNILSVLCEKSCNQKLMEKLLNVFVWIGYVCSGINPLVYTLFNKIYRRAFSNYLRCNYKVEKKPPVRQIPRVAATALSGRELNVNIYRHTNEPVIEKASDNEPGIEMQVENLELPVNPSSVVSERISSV

[5] = biological target: T3, 5-hydroxytryptamine receptor 1A (Homo sapiens, UniProt P08908); assay: Displacement of [3H]8-OH-DPAT from 5-HT1A receptor (unknown origin) after 1.5 hrs by microbeta scintillation counting method
T3 sequence (P08908 whole entry): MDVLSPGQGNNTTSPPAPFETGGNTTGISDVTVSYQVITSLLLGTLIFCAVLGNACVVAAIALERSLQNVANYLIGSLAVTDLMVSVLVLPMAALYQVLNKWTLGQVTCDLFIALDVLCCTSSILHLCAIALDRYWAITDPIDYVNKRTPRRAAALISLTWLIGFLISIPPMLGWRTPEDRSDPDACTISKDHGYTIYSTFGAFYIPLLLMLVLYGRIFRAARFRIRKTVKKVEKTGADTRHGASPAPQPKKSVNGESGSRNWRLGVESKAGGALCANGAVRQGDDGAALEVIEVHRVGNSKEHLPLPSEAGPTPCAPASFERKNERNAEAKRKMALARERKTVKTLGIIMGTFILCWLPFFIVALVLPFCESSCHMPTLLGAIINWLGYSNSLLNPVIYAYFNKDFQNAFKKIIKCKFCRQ

[6] = biological target: T1, 5-hydroxytryptamine receptor 2B; assay: Displacement of [3H]LSD from 5-HT2B receptor (unknown origin) after 1.5 hrs by microbeta scintillation counting method
[7] = biological target: 5-hydroxytryptamine receptor 5A (Homo sapiens, UniProt P47898); assay: Displacement of [3H]LSD from 5-HT5A receptor (unknown origin) after 1.5 hrs by microbeta scintillation counting method
Chain of 5-hydroxytryptamine receptor 5A (P47898 whole entry): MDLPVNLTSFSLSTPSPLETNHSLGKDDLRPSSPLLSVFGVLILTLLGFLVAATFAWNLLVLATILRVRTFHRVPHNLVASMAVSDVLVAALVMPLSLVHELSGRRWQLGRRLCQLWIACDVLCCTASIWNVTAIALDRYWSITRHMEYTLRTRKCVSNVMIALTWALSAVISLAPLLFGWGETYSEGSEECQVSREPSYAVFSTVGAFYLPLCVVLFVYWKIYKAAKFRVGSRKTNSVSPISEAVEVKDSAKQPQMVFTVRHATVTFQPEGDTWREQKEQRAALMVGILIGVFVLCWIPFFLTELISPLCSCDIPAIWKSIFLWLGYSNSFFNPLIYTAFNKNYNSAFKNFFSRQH

[8] = biological target: 5-hydroxytryptamine receptor 1E (Homo sapiens, UniProt P28566); assay: Displacement of [3H]-5-HT from 5-HT1E receptor (unknown origin) after 1.5 hrs by microbeta scintillation counting method
Chain of 5-hydroxytryptamine receptor 1E (P28566 whole entry): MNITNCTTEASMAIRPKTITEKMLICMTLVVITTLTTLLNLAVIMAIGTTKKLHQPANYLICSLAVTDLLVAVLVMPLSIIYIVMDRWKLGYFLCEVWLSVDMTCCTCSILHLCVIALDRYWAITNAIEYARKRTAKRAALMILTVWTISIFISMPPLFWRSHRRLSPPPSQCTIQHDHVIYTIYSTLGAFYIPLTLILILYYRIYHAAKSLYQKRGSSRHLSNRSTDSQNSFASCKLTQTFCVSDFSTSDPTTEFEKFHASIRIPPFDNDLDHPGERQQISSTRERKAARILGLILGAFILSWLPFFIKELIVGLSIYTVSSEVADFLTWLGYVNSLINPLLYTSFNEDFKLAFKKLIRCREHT

[9] = biological target: 5-hydroxytryptamine receptor 2A (Homo sapiens, UniProt P28223); assay: Displacement of [3H]Ketanserin from 5-HT2A receptor (unknown origin) after 1.5 hrs by microbeta scintillation counting method
Chain of 5-hydroxytryptamine receptor 2A (P28223 whole entry): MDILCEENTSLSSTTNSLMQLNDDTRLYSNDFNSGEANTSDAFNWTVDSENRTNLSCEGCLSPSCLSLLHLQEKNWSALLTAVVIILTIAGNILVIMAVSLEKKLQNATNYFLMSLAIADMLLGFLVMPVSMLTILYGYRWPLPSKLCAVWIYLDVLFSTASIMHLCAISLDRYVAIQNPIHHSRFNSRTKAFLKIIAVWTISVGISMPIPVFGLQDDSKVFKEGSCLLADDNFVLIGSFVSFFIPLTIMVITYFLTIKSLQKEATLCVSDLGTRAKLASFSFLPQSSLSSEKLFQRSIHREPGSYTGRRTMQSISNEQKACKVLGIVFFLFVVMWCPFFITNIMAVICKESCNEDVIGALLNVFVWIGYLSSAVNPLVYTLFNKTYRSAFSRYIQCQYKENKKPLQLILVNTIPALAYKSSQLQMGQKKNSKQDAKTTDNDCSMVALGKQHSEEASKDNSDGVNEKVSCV

[10] = biological target: 5-hydroxytryptamine receptor 7 (Homo sapiens, UniProt P34969); assay: Displacement of [3H]LSD from 5-HT7A receptor (unknown origin) after 1.5 hrs by microbeta scintillation counting method
Chain of 5-hydroxytryptamine receptor 7 (P34969 whole entry): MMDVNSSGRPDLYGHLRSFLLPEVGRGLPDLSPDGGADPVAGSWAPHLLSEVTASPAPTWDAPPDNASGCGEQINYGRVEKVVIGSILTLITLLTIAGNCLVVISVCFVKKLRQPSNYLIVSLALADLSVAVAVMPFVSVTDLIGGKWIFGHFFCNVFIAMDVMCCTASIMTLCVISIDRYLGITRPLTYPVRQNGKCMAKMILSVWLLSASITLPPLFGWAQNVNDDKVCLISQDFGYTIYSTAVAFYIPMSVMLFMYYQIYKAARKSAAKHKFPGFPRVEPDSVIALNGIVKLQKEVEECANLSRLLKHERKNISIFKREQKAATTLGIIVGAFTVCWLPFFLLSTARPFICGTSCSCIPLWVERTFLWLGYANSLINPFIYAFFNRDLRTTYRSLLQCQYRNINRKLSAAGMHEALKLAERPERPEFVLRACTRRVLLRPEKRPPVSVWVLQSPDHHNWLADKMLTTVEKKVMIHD

[11] = biological target: 5-hydroxytryptamine receptor 1B (Homo sapiens, UniProt P28222); assay: Displacement of [3H][…] from 5-HT1B receptor (unknown origin) after 1.5 hrs by microbeta scintillation counting method
Chain of 5-hydroxytryptamine receptor 1B (P28222 whole entry): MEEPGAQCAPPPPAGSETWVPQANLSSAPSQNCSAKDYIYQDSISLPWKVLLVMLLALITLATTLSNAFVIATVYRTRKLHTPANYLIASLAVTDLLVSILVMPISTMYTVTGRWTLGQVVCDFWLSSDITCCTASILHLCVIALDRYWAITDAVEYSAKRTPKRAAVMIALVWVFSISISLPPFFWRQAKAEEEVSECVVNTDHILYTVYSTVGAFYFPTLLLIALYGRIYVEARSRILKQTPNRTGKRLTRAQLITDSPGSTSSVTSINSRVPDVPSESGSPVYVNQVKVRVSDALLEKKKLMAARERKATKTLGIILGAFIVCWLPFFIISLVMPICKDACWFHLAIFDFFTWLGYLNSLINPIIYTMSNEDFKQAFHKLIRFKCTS

Rattus norvegicus [12] = assay: Acute toxicity in Sprague-Dawley rat at 500 mg/kg, po; type: organism-based; conditions: in vivo
[13] = biological target: 5-hydroxytryptamine receptor 1D (Homo sapiens, UniProt P28221); assay: Displacement of [3H][…] from 5-HT1D receptor (unknown origin) after 1.5 hrs by microbeta scintillation counting method
Chain of 5-hydroxytryptamine receptor 1D (P28221 whole entry): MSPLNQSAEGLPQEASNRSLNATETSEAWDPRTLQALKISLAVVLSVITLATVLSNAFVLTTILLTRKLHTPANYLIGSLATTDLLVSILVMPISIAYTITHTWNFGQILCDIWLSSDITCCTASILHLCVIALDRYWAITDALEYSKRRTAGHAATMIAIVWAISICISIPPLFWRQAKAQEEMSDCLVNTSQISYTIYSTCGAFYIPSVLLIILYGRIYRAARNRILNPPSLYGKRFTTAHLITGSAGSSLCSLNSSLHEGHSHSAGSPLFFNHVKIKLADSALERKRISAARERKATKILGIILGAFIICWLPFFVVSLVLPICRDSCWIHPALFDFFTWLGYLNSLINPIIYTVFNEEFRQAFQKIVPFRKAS

[14] = biological target: T4, 5-hydroxytryptamine receptor 3A (Homo sapiens, UniProt P46098); assay: Displacement of [3H]LY278584 from 5-HT3 receptor (unknown origin) after 1.5 hrs by microbeta scintillation counting method
T4 sequence (P46098 whole entry): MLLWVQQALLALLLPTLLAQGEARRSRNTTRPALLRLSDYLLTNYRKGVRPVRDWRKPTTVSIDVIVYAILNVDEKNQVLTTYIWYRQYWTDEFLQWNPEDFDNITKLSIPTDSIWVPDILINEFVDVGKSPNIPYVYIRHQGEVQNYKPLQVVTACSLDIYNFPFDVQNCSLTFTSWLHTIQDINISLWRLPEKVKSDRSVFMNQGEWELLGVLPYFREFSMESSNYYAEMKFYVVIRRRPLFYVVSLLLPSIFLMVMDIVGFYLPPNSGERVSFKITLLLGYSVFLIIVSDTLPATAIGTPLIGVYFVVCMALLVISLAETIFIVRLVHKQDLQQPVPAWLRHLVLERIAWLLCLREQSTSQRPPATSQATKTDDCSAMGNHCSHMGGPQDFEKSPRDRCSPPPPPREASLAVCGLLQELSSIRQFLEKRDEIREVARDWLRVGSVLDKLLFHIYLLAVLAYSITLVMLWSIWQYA

[15] = biological target: Voltage-gated inwardly rectifying potassium channel KCNH2 (Homo sapiens, UniProt Q12809); assay: Inhibition of human ERG channel by patch clamp assay
Chain of Voltage-gated inwardly rectifying potassium channel KCNH2 (Q12809 whole entry): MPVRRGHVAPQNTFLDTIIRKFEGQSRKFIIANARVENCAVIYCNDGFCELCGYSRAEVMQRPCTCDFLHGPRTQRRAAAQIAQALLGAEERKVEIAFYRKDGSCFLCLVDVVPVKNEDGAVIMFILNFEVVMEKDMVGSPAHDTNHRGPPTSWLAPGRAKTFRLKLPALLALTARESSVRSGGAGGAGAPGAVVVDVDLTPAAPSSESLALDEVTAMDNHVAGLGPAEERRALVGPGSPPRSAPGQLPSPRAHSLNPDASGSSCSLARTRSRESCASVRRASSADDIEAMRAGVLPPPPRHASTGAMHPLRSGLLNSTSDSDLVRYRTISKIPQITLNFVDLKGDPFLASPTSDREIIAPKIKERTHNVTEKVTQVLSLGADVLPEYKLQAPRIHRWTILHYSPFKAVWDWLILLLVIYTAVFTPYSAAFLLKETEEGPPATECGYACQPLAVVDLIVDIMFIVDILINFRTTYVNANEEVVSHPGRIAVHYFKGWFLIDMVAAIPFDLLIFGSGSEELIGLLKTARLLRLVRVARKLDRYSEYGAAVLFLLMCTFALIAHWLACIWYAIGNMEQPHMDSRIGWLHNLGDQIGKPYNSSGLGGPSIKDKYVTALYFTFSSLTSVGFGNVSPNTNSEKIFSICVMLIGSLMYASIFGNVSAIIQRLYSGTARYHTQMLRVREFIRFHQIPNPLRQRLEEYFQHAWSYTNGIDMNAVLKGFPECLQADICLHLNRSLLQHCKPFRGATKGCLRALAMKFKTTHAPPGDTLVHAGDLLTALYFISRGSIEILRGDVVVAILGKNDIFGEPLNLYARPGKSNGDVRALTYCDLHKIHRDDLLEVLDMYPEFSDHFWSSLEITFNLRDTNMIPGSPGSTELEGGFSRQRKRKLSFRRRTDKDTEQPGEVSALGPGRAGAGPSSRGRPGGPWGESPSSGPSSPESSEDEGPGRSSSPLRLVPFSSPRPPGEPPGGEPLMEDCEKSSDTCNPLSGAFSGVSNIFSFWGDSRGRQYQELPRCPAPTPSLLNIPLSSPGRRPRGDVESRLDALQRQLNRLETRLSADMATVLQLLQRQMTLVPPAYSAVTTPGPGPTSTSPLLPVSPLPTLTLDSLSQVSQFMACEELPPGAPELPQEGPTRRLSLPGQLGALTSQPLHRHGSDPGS

Rattus norvegicus [16] = assay: Inhibition of visceral hypersensitivity in Sprague-Dawley rat model of IBS assessed as […] by measuring abdominal contraction at 30 mg/kg, po by colorectal distention test; type: functional; conditions: Abdomen; method in brief: as §1

SMILES: NC1=NC2(CCCCC2)NC(Nc2ccc(Cl)cc2)=N1
inhibition [1]: 57.1%

SMILES: CCN(CC)C(=O)c1cccc(NC2=NC(N)=NC3(CCCCC3)N2)c1
inhibition [1]: 40.7%

SMILES: Cc1ccccc1NC1=NC(N)=NC2(CCCCC2)N1
inhibition [1]: 39.9%

SMILES: NC1=NC2(CCCCC2)NC(Nc2cccc(Br)c2)=N1
Ki [2]: 3030 nM | inhibition in vivo at 30 mg/kg (Rattus norvegicus [3]): 63% | Ki [4]: 156 nM | Ki [5]: 320 nM | inhibition [1]: 97.4% | Ki [6]: 6.2 nM | Ki [7]: 227 nM | Ki [8]: > 10000 nM | Ki [9]: 211 nM | Ki [10]: 401 nM | Ki [11]: > 10000 nM | Activity (Rattus norvegicus [12]): Non-toxic | Ki [13]: 2900 nM | Ki [14]: > 10000 nM | IC50 [15]: > 1000 nM | inhibition in vivo at 30 mg/kg (Rattus norvegicus [16]): 68%

SMILES: CCOC(=O)c1cccc(NC2=NC(N(C)C)=NC3(CCCCC3)N2)c1
Ki [2]: 4780 nM | Ki [4]: 1200 nM | Ki [5]: 116 nM | inhibition [1]: 91.8% | Ki [6]: 38.5 nM | Ki [7]: 595 nM | Ki [8]: > 10000 nM | Ki [9]: 1540 nM | Ki [10]: 516 nM | Ki [11]: 9650 nM | Ki [13]: 3830 nM | Ki [14]: > 10000 nM

SMILES: CCOC(=O)c1cccc(NC2=NC(NC)=NC3(CCCCC3)N2)c1
inhibition [1]: 108%

SMILES: CC1(C)N=C(N)N=C(Nc2cccc(Br)c2)N1
Ki [2]: 696 nM | Ki [4]: 265 nM | Ki [5]: 660 nM | inhibition [1]: 75.9% | Ki [6]: 20.5 nM | Ki [7]: 389 nM | Ki [8]: > 10000 nM | Ki [9]: 783 nM | Ki [10]: 2080 nM | Ki [11]: 1530 nM | Ki [13]: 2650 nM | Ki [14]: > 10000 nM

SMILES: CN(C)c1ccc(NC2=NC(N)=NC3(CCCCC3)N2)cc1
inhibition [1]: 17.6%

SMILES: CCOC(=O)c1cccc(N(C)C2=NC(N)=NC3(CCCCC3)N2)c1
inhibition [1]: 50.4%

Second part, the compound after the results:

inhibition [1]: 20.7%
SMILES: COc1ccccc1NC1=NC(N)=NC2(CCCCC2)N1

inhibition [1]: 106%
SMILES: CCCC(=O)c1cccc(NC2=NC(N)=NC3(CCCCC3)N2)c1

inhibition [1]: 84.6%
SMILES: COc1cccc(NC2=NC(N)=NC3(CCCCC3)N2)c1

Ki [2]: 5910 nM | Ki [4]: 1900 nM | Ki [5]: 6760 nM | inhibition [1]: 95.5% | Ki [6]: 27.5 nM | Ki [7]: 994 nM | Ki [8]: > 10000 nM | Ki [9]: 1310 nM | Ki [10]: 427 nM | Ki [11]: > 10000 nM | Ki [13]: > 10000 nM | Ki [14]: > 10000 nM
SMILES: CCNC(=O)c1cccc(NC2=NC(N)=NC3(CCCCC3)N2)c1

inhibition [1]: 50.2%
SMILES: Cc1ccc(NC2=NC(N)=NC3(CCCCC3)N2)cc1

inhibition [1]: 110%
SMILES: CCCOC(=O)c1cccc(NC2=NC(N)=NC3(CCCCC3)N2)c1

inhibition [1]: 4.4%
SMILES: NC1=NC2(CCCCC2)NC(Nc2cccc(C(=O)O)c2)=N1

inhibition [1]: 63%
SMILES: COc1cccc(NC2=NC(N)=NC3(CCCC3)N2)c1

inhibition [1]: 4%
SMILES: NC1=NC2(CCCCC2)NC(Nc2cccc(C(=O)C3CC3)c2)=N1

Ki [2]: 3590 nM | Ki [4]: 851 nM | Ki [5]: 714 nM | inhibition [1]: 107% | Ki [6]: 7.2 nM | Ki [7]: 457 nM | Ki [8]: > 10000 nM | Ki [9]: 174 nM | Ki [10]: 472 nM | Ki [11]: > 10000 nM | Ki [13]: 8590 nM | Ki [14]: > 10000 nM
SMILES: CCOC(=O)c1cccc(NC2=NC(N)=NC3(CCCCC3)N2)c1
